# Reference: ChEMBL document CHEMBL1132975, “2',6'-Dimethylphenoxyacetyl: a new achiral high affinity P(3)-P(2) ligand for peptidomimetic-based HIV protease inhibitors” (J Med Chem, 2000)
# Tested on: not listed separately
# Assay: Area Under the Curve (AUC) for the compound is evaluated after the oral administration at 5 mg/kg.
# Type: ADME, organism-based
# Parameters: dose 5 mg/kg, route oral
# Settings: in vivo
row,Compound,AUC [µM·h]
1,Cc1cccc(C)c1OCC(=O)N[C@@H](Cc1ccccc1)[C@H](O)CN1CC[C@@H](SCc2cccnc2)C[C@H]1C(=O)NC(C)(C)C,3.26
2,Cc1cccc(C)c1OCC(=O)N[C@@H](Cc1ccccc1)[C@H](O)CN1CC[C@@H](SCc2ccncc2)C[C@H]1C(=O)NC(C)(C)C,1.71
3,Cc1cccc(C)c1OCC(=O)N[C@@H](Cc1ccccc1)[C@H](O)CN1CC[C@@H](Sc2ccncc2)C[C@H]1C(=O)NC(C)(C)C,1.77
4,Cc1cc(S[C@@H]2CCN(C[C@@H](O)[C@H](Cc3ccccc3)NC(=O)COc3c(C)cccc3C)[C@H](C(=O)NC(C)(C)C)C2)nc(C)n1,1.67

# Tested on: Human immunodeficiency virus 1
# Assay: The binding affinity is evaluated for viral strains HIV-1 IIIB
# Type: functional, organism-based
# Settings: not given
row,Compound,Ki [nM]
1,CC(C)[C@H](NC(=O)c1ccc2ccccc2n1)C(=O)N[C@@H](Cc1ccccc1)[C@H](O)CN1CC[C@@H](OCc2ccncc2)C[C@H]1C(=O)NC(C)(C)C,0.031
2,Cc1cccc(C)c1OCC(=O)N[C@@H](Cc1ccccc1)[C@H](O)CN1CC[C@@H](Sc2ccncc2)C[C@H]1C(=O)NC(C)(C)C,0.006

# Tested on: not listed separately
# Assay: Half life for the clearance after intravenous (iv) administration of dose of 1 mg/kg
# Type: ADME, organism-based
# Parameters: dose 1 mg/kg, route intravenous
# Settings: in vivo
row,Compound,half-life [min]
1,Cc1cc(S[C@@H]2CCN(C[C@@H](O)[C@H](Cc3ccccc3)NC(=O)COc3c(C)cccc3C)[C@H](C(=O)NC(C)(C)C)C2)nc(C)n1,102

# Biological target: T1, Human immunodeficiency virus type 1 protease (Human immunodeficiency virus 1, UniProt Q72874)
# Assay: In vitro inhibition of HIV-1.
# Settings: not given
row,Compound,IC50 [nM]
1,CC(C)(C)NC(=O)[C@@H]1C[C@H](OCc2ccncc2)CCN1C[C@@H](O)[C@H](Cc1ccccc1)NC(=O)/C=C/c1ccccc1,11000
2,CC(C)(C)NC(=O)[C@@H]1C[C@H](OCc2ccncc2)CCN1C[C@@H](O)[C@H](Cc1ccccc1)NC(=O)OCc1ccccc1,400
3,Cc1ccccc1OCC(=O)N[C@@H](Cc1ccccc1)[C@H](O)CN1CC[C@@H](OCc2ccncc2)C[C@H]1C(=O)NC(C)(C)C,120
4,CC(C)(C)NC(=O)[C@@H]1C[C@H](OCc2ccncc2)CCN1C[C@@H](O)[C@H](Cc1ccccc1)NC(=O)COc1ccccc1,1100
5,CC(C)(C)NC(=O)[C@@H]1C[C@H](OCc2ccncc2)CCN1C[C@@H](O)[C@H](Cc1ccccc1)NC(=O)CSc1ccccc1,4200
6,Cc1cccc(C)c1OCC(=O)N[C@@H](Cc1ccccc1)[C@H](O)CN1C[C@H]2CCCC[C@H]2C[C@H]1C(=O)NC(C)(C)C,8.4
7,Cc1cccc(C)c1CCC(=O)N[C@@H](Cc1ccccc1)[C@H](O)CN1CC[C@@H](OCc2ccncc2)C[C@H]1C(=O)NC(C)(C)C,2400
8,Cc1cccc(C)c1OCC(=O)N[C@@H](Cc1ccccc1)[C@H](O)CN1CC[C@@H](SCc2cccnc2)C[C@H]1C(=O)NC(C)(C)C,1.7
9,Cc1ccccc1CCC(=O)N[C@@H](Cc1ccccc1)[C@H](O)CN1CC[C@@H](OCc2ccncc2)C[C@H]1C(=O)NC(C)(C)C,2500
10,CC(C)(C)NC(=O)[C@@H]1C[C@H](OCc2ccncc2)CCN1C[C@@H](O)[C@H](Cc1ccccc1)NC(=O)O[C@@H]1CCOC1,260
11,Cc1cccc(C)c1OCC(=O)N[C@@H](Cc1ccccc1)[C@H](O)CN1CC[C@@H](SCc2ccncc2)C[C@H]1C(=O)NC(C)(C)C,1.8
12,Cc1cccc(C)c1COC(=O)N[C@@H](Cc1ccccc1)[C@H](O)CN1CC[C@@H](OCc2ccncc2)C[C@H]1C(=O)NC(C)(C)C,420
13,Cc1cccc(C)c1OCC(=O)N[C@@H](Cc1ccccc1)[C@H](O)CN(CC(C)C)S(=O)(=O)c1ccc(N)cc1,2.6
14,Cc1ccccc1COC(=O)N[C@@H](Cc1ccccc1)[C@H](O)CN1CC[C@@H](OCc2ccncc2)C[C@H]1C(=O)NC(C)(C)C,210
15,Cc1cccc(C)c1OCC(=O)N[C@@H](Cc1ccccc1)[C@H](O)CN1CC[C@@H](OCc2ccncc2)C[C@H]1C(=O)NC(C)(C)C,7
16,Cc1cccc(C)c1OC(C)C(=O)N[C@@H](Cc1ccccc1)[C@H](O)CN1CC[C@@H](OCc2ccncc2)C[C@H]1C(=O)NC(C)(C)C (stereo not given in full),20
17,CC(C)(C)NC(=O)[C@@H]1C[C@H](OCc2ccncc2)CCN1C[C@@H](O)[C@H](Cc1ccccc1)NC(=O)CCc1ccccc1,1400
18,Cc1cc(S[C@@H]2CCN(C[C@@H](O)[C@H](Cc3ccccc3)NC(=O)COc3c(C)cccc3C)[C@H](C(=O)NC(C)(C)C)C2)nc(C)n1,1.5
19,Cc1c(O)cccc1C(=O)N[C@@H](Cc1ccccc1)[C@H](O)CN1CC[C@@H](OCc2ccncc2)C[C@H]1C(=O)NC(C)(C)C,12
20,CC(C)(C)NC(=O)[C@@H]1C[C@H](OCc2ccncc2)CCN1C[C@@H](O)[C@H](Cc1ccccc1)NC(=O)CCCc1ccccc1,> 20000

# Tested on: not listed separately
# Assay: Half life for the clearance after intravenous (iv) administration of 1 mg/kg
# Type: ADME, organism-based
# Parameters: dose 1 mg/kg, route intravenous
# Settings: in vivo
row,Compound,half-life [min]
1,Cc1cccc(C)c1OCC(=O)N[C@@H](Cc1ccccc1)[C@H](O)CN1CC[C@@H](SCc2cccnc2)C[C@H]1C(=O)NC(C)(C)C,30
2,Cc1cccc(C)c1OCC(=O)N[C@@H](Cc1ccccc1)[C@H](O)CN1CC[C@@H](SCc2ccncc2)C[C@H]1C(=O)NC(C)(C)C,42
3,Cc1cccc(C)c1OCC(=O)N[C@@H](Cc1ccccc1)[C@H](O)CN1CC[C@@H](Sc2ccncc2)C[C@H]1C(=O)NC(C)(C)C,24

# Tested on: Human immunodeficiency virus 2
# Assay: The binding affinity is evaluated for viral strains HIV-2 ROD
# Type: functional, organism-based
# Settings: not given
row,Compound,Ki [nM]
1,Cc1cccc(C)c1OCC(=O)N[C@@H](Cc1ccccc1)[C@H](O)CN1CC[C@@H](Sc2ccncc2)C[C@H]1C(=O)NC(C)(C)C,0.023

# Tested on: not listed separately
# Assay: The compound was evaluated for oral bioavailability in the rat at a peroral (po) dose of 5 mg/kg
# Type: ADME, organism-based
# Settings: in vivo
row,Compound,bioavailability [%]
1,Cc1cccc(C)c1OCC(=O)N[C@@H](Cc1ccccc1)[C@H](O)CN1CC[C@@H](SCc2ccncc2)C[C@H]1C(=O)NC(C)(C)C,22

# Biological target: T1, Human immunodeficiency virus type 1 protease
# Assay: The inhibitory concentration was evaluated for viral strains HIV-2 ROD using a HIV protease HPLC based assay.
# Settings: not given
row,Compound,IC50 [nM]
1,CC(C)[C@H](NC(=O)c1ccc2ccccc2n1)C(=O)N[C@@H](Cc1ccccc1)[C@H](O)CN1CC[C@@H](OCc2ccncc2)C[C@H]1C(=O)NC(C)(C)C,10

# Tested on: Human immunodeficiency virus 1
# Assay: Effective concentration to inhibit replication of viral strain HIV-1 IIIB in acutely infected C8166T cells
# Type: functional, organism-based
# Settings: Human immunodeficiency virus 1, C8166T
# How it was run: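 HIV-1 IIIB infected C8166 T cells at MOI 0.001 in complete medium, then cultured 3 days with serially diluted inhibitor. Extracellular p24 core antigen was measured by ELISA on pooled supernatants (8 replicas) to give percent inhibition. EC50 came from a nonlinear Hill fit.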
row,Compound,EC50 [nM]
1,Cc1cccc(C)c1OCC(=O)N[C@@H](Cc1ccccc1)[C@H](O)CN1C[C@H]2CCCC[C@H]2C[C@H]1C(=O)NC(C)(C)C,100
2,Cc1cccc(C)c1OCC(=O)N[C@@H](Cc1ccccc1)[C@H](O)CN1CC[C@@H](SCc2cccnc2)C[C@H]1C(=O)NC(C)(C)C,6
3,CC(C)[C@H](NC(=O)c1ccc2ccccc2n1)C(=O)N[C@@H](Cc1ccccc1)[C@H](O)CN1CC[C@@H](OCc2ccncc2)C[C@H]1C(=O)NC(C)(C)C,5
4,Cc1cccc(C)c1OCC(=O)N[C@@H](Cc1ccccc1)[C@H](O)CN1CC[C@@H](SCc2ccncc2)C[C@H]1C(=O)NC(C)(C)C,4
5,Cc1cccc(C)c1OCC(=O)N[C@@H](Cc1ccccc1)[C@H](O)CN(CC(C)C)S(=O)(=O)c1ccc(N)cc1,20
6,Cc1cccc(C)c1OCC(=O)N[C@@H](Cc1ccccc1)[C@H](O)CN1CC[C@@H](Sc2ccncc2)C[C@H]1C(=O)NC(C)(C)C,2
7,Cc1cccc(C)c1OCC(=O)N[C@@H](Cc1ccccc1)[C@H](O)CN1CC[C@@H](OCc2ccncc2)C[C@H]1C(=O)NC(C)(C)C,24
8,Cc1cc(S[C@@H]2CCN(C[C@@H](O)[C@H](Cc3ccccc3)NC(=O)COc3c(C)cccc3C)[C@H](C(=O)NC(C)(C)C)C2)nc(C)n1,1
9,Cc1c(O)cccc1C(=O)N[C@@H](Cc1ccccc1)[C@H](O)CN1CC[C@@H](OCc2ccncc2)C[C@H]1C(=O)NC(C)(C)C,32

# Tested on: not listed separately
# Assay: Oral bioavailability in rat (dose 5 mg/kg)
# Type: ADME, organism-based
# Settings: in vivo
row,Compound,bioavailability [%]
1,Cc1cccc(C)c1OCC(=O)N[C@@H](Cc1ccccc1)[C@H](O)CN1CC[C@@H](SCc2cccnc2)C[C@H]1C(=O)NC(C)(C)C,37
2,Cc1cccc(C)c1OCC(=O)N[C@@H](Cc1ccccc1)[C@H](O)CN1CC[C@@H](Sc2ccncc2)C[C@H]1C(=O)NC(C)(C)C,61
3,Cc1cc(S[C@@H]2CCN(C[C@@H](O)[C@H](Cc3ccccc3)NC(=O)COc3c(C)cccc3C)[C@H](C(=O)NC(C)(C)C)C2)nc(C)n1,29

# Tested on: Human immunodeficiency virus 2
# Assay: Effective concentration to inhibit replication of viral strain HIV-2 ROD in acutely infected C8166T cells
# Type: functional, organism-based
# Settings: Human immunodeficiency virus 2, C8166T
row,Compound,EC50 [nM]
1,CC(C)[C@H](NC(=O)c1ccc2ccccc2n1)C(=O)N[C@@H](Cc1ccccc1)[C@H](O)CN1CC[C@@H](OCc2ccncc2)C[C@H]1C(=O)NC(C)(C)C,25
2,Cc1cccc(C)c1OCC(=O)N[C@@H](Cc1ccccc1)[C@H](O)CN1CC[C@@H](Sc2ccncc2)C[C@H]1C(=O)NC(C)(C)C,3

# Tested on: not listed separately
# Assay: The plasma concentration is evaluated after oral administration of 5 mg/kg
# Type: ADME, organism-based
# Parameters: dose 5 mg/kg, route oral
# Settings: not given
row,Compound,Cmax [nM]
1,Cc1cccc(C)c1OCC(=O)N[C@@H](Cc1ccccc1)[C@H](O)CN1CC[C@@H](SCc2ccncc2)C[C@H]1C(=O)NC(C)(C)C,1660

# Tested on: not listed separately
# Assay: The plasma concentration is evaluated after oral administration a dose of 5 mg/kg
# Type: ADME, organism-based
# Parameters: dose 5 mg/kg, route oral
# Settings: not given
row,Compound,Cmax [nM]
1,Cc1cccc(C)c1OCC(=O)N[C@@H](Cc1ccccc1)[C@H](O)CN1CC[C@@H](SCc2cccnc2)C[C@H]1C(=O)NC(C)(C)C,2320

# Tested on: Human immunodeficiency virus 2
# Assay: The binding affinity is evaluated for viral strains HIV-2 ROD.
# Type: functional, organism-based
# Settings: not given
row,Compound,Ki [nM]
1,CC(C)[C@H](NC(=O)c1ccc2ccccc2n1)C(=O)N[C@@H](Cc1ccccc1)[C@H](O)CN1CC[C@@H](OCc2ccncc2)C[C@H]1C(=O)NC(C)(C)C,0.13
